These results are taken from ChEMBL document CHEMBL1146344, “Design, synthesis, and evaluation of 2-aryl-3-heteroaryl-1,3-thiazolidin-4-ones as anti-HIV agents” (Bioorg Med Chem, 2007).

Data set [1] can be described thus: Cytotoxicity against CEM cells. The data set is classed as cell-based. As to conditions: human, CEM (CCRF-CEM) cells. The essentials:
(§1)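 Mock-infected MT-4 or CEM cultures exposed to compound dilutions at 37 °C, with incubation times as in the antiviral runs. Viable cell number determined. Means of at least two separate experiments.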

The nature of data set [2]: Cytotoxicity against MT4 cells. As to conditions: human. In kind it is cell-based. The essentials:
as §1

`Fc1cccc(F)c1C1SCc2nc3ccccc3n21` (configuration not stated) [THIAZOLOBENZIMIDAZOLE]: the CC50 in data set [1] was found to be 50 µM; in data set [2] it was 19.2 µM.
